For 3 molecules, Ki and AD50 results are on record in ChEMBL document CHEMBL1126828, “Structure-activity relationships of trans-3,4-dimethyl-4-(3-hydroxyphenyl)piperidine antagonists for mu- and kappa-opioid receptors” (J Med Chem, 1993).

Active and inactive are the calls of the source. The calls are words filed in the database; no cut-off is given here.

For assay [1], the target named is Kappa-type opioid receptor (Cavia porcellus, UniProt P41144). The experiment in a line: Binding affinity towards kappa-opioid receptor by displacement of [3H]EKC from guinea pig cortical tissue. The method in brief: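 Guinea pig cortical washed crude synaptosomal membranes (stored -125 °C) in modified Krebs-HEPES pH 7.4; 1.0 nM [3H]ethylketocyclazocine, 100 nM fentanyl and 100 nM D-Ala2-D-Leu5-enkephalin to block mu/delta sites; 37 °C, 45 min. Nonspecific: 1000 nM unlabeled EKC. GF-C filtration, ice-cold washes, scintillation counting. Ki from at least six concentrations in triplicate, by regression.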
Chain of Kappa-type opioid receptor (P41144 whole entry): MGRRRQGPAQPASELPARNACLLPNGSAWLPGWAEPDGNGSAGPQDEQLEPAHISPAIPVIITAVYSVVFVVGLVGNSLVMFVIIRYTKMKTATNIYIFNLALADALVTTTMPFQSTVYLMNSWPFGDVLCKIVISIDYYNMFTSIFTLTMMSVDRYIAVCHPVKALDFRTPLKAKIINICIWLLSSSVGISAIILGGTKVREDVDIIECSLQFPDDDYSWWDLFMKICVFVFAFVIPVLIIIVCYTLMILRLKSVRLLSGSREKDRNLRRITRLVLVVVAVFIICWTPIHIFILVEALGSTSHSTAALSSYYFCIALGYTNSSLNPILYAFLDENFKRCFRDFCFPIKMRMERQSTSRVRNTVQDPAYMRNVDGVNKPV

For assay [2], the target named is Kappa-type opioid receptor (Mus musculus) (UniProt P33534). The experiment in a line: Antagonism of opioid analgesia using a mouse writhing model to block U-50,488 ([…]) induced kappa-opioid receptor subcutaneously. The class given is functional, organism-based.
Chain of Kappa-type opioid receptor (Mus musculus) (P33534 whole entry): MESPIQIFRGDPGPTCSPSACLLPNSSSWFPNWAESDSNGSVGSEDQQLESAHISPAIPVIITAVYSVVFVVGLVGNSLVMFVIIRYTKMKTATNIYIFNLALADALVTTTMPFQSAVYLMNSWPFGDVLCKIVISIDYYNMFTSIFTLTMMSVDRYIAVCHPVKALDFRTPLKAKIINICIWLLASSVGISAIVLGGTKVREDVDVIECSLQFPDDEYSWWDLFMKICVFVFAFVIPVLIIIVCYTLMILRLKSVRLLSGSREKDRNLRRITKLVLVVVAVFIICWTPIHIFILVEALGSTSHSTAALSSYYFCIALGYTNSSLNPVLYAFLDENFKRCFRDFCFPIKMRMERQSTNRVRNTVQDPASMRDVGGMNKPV
Assay [3] addresses Kappa-type opioid receptor (Rattus norvegicus) (UniProt P34975). The experiment in a line: Tested for the antagonism of kappa opioid receptor diuresis at a dose of 0.08 mg/kg subcutaneously. The class given is functional, organism-based. The arrangement: dose 0.08 mg/kg. The method in brief:
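Male Long-Evans hooded rats (350-500 g), bremazocine HCl 0.08 mg/kg sc to induce diuresis, test antagonist sc at once on opposite side; metabolism cages, urine volume at 2 and 5 h. Three rats per dose, doses varied 2-fold; AD50 = dose halving 5-h urination.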

In assay [4] the target is Mu-type opioid receptor (Mus musculus) (UniProt P42866). The experiment in a line: Antagonism of opioid analgesia using a mouse writhing model to block morphine ([…]) induced mu-opioid receptor (subcutaneously dosed). The format is functional, organism-based.
Chain of Mu-type opioid receptor (Mus musculus) (P42866 whole entry): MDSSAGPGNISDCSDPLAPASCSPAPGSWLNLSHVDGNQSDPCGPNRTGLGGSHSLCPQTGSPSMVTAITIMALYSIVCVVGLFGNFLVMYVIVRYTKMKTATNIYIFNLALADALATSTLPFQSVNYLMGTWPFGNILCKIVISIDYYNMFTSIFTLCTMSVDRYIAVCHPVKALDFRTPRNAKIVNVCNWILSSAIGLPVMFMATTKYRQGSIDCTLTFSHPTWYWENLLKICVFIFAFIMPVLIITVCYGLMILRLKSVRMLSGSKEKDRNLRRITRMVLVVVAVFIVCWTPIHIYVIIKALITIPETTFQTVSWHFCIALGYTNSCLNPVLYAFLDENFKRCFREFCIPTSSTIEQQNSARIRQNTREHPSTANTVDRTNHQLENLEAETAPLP
For assay [5], the target named is T1, Mu-type opioid receptor (Rattus norvegicus, UniProt P33535). The experiment in a line: Binding affinity towards mu-opioid receptor by displacement of [3H]NAL at 10 nM from rat brain homogenates. The format is tissue-based. In general terms: Displacement assays read how much labelled ligand stays bound in the presence of the test substance.
T1 sequence (P33535 whole entry): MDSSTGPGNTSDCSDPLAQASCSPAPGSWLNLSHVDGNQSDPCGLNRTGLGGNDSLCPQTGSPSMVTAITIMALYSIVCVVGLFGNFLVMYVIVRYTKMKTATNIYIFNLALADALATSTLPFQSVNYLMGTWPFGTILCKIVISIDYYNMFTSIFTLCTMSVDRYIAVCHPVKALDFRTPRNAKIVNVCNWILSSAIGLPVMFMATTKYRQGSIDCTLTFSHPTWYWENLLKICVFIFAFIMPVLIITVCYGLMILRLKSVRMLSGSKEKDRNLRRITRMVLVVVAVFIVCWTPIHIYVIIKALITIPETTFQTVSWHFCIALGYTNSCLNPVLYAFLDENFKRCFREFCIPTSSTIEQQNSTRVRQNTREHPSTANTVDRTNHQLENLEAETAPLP
The target of assay [6] is T1, Mu-type opioid receptor. The assay is described as follows: Binding affinity towards mu-opioid receptor by displacement of [3H]NAL at 100 nM from rat brain homogenates. The format is tissue-based.
In assay [7] the target is Mu-type opioid receptor (Mus musculus) (UniProt P42866). The settings on record: 0.08 mg/kg.

Chain of Kappa-type opioid receptor (Rattus norvegicus) (P34975 whole entry): as the sequence (P33534 whole entry) above, with D11E, S17A, S51P, A308V counted along it

With `Cc1ccccc1CCN1CC[C@@](C)(c2cccc(O)c2)[C@@H](C)C1`, the Ki (commonly the equilibrium dissociation constant of an inhibitor or competing ligand from its target) in assay [1] came to 7.5 nM; on Mu-type opioid receptor [5] it was 90 nM; on Mu-type opioid receptor [6], 100 nM. Further, the AD50 in assay [2] was 0.33 mg/kg; in assay [3], 0.5 mg/kg; in assay [4], 0.19 mg/kg.
`C[C@H]1CN(CCc2ccc(Cl)c(Cl)c2)CC[C@@]1(C)c1cccc(O)c1`: the Ki at Mu-type opioid receptor [5] is 50 nM; at Mu-type opioid receptor [6] it was 90 nM. Further, the AD50 entry in assay [7] is “inactive”.
As for `C[C@H]1CN(CC2CCCO2)CC[C@@]1(C)c1cccc(O)c1` (some centres undefined), the AD50 turned out to be 0.75 mg/kg in assay [2], 3.2 mg/kg in assay [3] and 0.6 mg/kg in assay [4]. Further, the figures for the Ki at Mu-type opioid receptor [5] and at Mu-type opioid receptor [6] were 26 nM and 60 nM, respectively.
